Assay results taken from ChEMBL document CHEMBL1123296, “Potential antiatherosclerotic agents. 5. An acyl-CoA:cholesterol O-acyltransferase inhibitor with hypocholesterolemic activity” (J Med Chem, 1986).
pIC50: −log10 of the molar value. Values joined by “and” are separate entries in the source; they are usually repeats but may differ in a detail not shown here. Identical values can stand only once.

Legend:
Rattus norvegicus [1] = organism: Rattus norvegicus; assay: Effective concentration required to effect liver cholesterol concentrations in rat; assay type: functional
Method in brief: (§1)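 Rats fed diet with 1% cholesterol and 0.5% cholic acid, compound given in the diet at 1, 3 or 10 mg/kg per day. Read-outs were liver cholesterol (mg/g), serum cholesterol and serum triglycerides (mg/dL), each given as mean ± SEM. ED50 was derived from the dose response of liver cholesterol.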

Rattus norvegicus [2] = assay: (§2) Effect of serum lipids in cholesterol-fed rats Serum triglyceride at a dose of 1 mg/kg per day of the compound.; assay type: functional; method in brief: as §1
Rattus norvegicus [3] = organism: Rattus norvegicus; assay: Compound was evaluated for the effect on serum lipids in cholesterol-fed rats; assay type: functional; method in brief: as §1
Rattus norvegicus [4] = organism: Rattus norvegicus; assay: Effect of liver Cholesterol absorption in cholesterol-fed rats; assay type: functional; method in brief: as §1
Rattus norvegicus [5] = assay: as §2; assay type: functional; method in brief: as §1; remark: listed apart in the source
Rattus norvegicus [6] = assay: Compound was evaluated for the effect of serum lipids in cholesterol-fed rats Serum triglyceride at a dose of 10 mg/kg per day; assay type: functional; method in brief: as §1
Rattus norvegicus [7] = assay: Effect of serum lipids in cholesterol-fed rats and Serum cholesterol at a dose of 1 mg/kg per day of the compound.; assay type: functional; method in brief: as §1
[8] = target: T1, Sterol O-acyltransferase 1 (Homo sapiens, UniProt P35610); assay: In vitro inhibitory activity against acyl coenzyme A:cholesterol acyltransferase
T1 sequence (P35610 whole entry): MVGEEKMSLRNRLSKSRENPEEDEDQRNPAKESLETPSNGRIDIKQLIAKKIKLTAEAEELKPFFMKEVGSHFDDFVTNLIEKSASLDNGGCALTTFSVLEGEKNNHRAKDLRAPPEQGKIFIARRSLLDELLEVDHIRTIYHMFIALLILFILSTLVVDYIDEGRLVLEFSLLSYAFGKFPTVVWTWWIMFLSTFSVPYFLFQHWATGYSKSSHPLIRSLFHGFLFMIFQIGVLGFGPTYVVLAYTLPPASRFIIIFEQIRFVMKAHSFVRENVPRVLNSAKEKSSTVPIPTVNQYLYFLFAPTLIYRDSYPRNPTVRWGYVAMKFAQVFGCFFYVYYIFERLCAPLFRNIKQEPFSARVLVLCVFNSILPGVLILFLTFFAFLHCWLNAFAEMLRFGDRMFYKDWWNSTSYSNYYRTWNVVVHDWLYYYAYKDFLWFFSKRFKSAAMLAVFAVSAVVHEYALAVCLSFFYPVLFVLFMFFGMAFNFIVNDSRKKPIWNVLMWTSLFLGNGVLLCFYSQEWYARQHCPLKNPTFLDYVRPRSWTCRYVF

`CCCCCCCN(Cc1ccc(CC(C)(C)C)cc1)C(=O)Nc1ccc(F)cc1F` [CL-277082] was tested, and the ED50 (Rattus norvegicus [1]) was 5.4 mg/kg, the Triglycerides (Rattus norvegicus [2]) was 132 mg/dL and the Cholesterol (Rattus norvegicus [3]) was 84 mg/dL. It also gave a Liver cholesterol (Rattus norvegicus [4]) of 15.6 mg/g, a Triglycerides (Rattus norvegicus [5]) of 121 mg/dL and a Triglycerides (Rattus norvegicus [6]) of 77 mg/dL. For the same compound, the Cholesterol (Rattus norvegicus [7]) was 211 mg/dL and 357 mg/dL.

With `CC(=O)[C@H]1CC[C@H]2[C@@H]3CCC4=CC(=O)CC[C@]4(C)[C@H]3CC[C@]12C` [PROGESTERONE] the pIC50 [8] was 4.77.
